Results: PMC6633905 (Molecular pharmaceutics, 2018)

Tests used:
[1] = target: T1, human DP1 receptors (Homo sapiens, UniProt Q13258); experiment: cAMP TR-FRET counter screen in C6-glioma cells, DP1; type: cell-based; conditions: read-out: DP1 KB; Schild KB; C6-glioma cells overexpressing DP1; agonist BW245C
T1 sequence (Q13258 1-359): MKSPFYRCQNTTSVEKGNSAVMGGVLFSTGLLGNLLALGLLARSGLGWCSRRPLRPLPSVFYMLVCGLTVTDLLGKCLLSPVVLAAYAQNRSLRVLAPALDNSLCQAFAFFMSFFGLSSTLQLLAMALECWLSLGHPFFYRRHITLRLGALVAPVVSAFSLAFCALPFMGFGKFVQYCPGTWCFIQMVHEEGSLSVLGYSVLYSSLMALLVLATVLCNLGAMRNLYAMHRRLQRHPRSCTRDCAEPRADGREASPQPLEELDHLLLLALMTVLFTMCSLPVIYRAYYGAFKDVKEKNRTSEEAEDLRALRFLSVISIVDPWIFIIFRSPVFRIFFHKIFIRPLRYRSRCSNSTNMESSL
Method in brief: (§1)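 Rat C6 glioma cells stably expressing the human receptor, seeded 4,000/well overnight; 0.5 h in HBSS with 20 μM rolipram at room temperature; test compound for 10 or 50 min, then rising agonist concentrations for 40 min. Lysis, cAMP-d2/anti-cAMP-Cryptate TR-FRET (F665/F590).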

[2] = target: human IP receptors (Homo sapiens, UniProt P43119); experiment: cAMP TR-FRET counter screen in C6-glioma cells, IP; type: cell-based; conditions: read-out: IP KB; Schild KB; C6-glioma cells overexpressing IP; agonist iloprost
Sequence of human IP receptors (P43119 whole entry): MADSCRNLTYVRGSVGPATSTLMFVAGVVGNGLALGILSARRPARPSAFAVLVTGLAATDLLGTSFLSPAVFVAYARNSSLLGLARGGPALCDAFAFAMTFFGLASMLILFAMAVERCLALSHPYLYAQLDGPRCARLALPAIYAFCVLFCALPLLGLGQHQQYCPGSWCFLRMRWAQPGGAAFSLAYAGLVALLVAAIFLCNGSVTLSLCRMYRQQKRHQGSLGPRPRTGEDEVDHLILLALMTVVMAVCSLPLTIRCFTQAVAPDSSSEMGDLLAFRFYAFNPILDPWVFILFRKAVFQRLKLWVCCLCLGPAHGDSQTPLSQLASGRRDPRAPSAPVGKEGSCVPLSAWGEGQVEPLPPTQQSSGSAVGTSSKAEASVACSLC
Method in brief: as §1

With COc1ccc2cc(OCC3(C(=O)O)CN(C(=O)c4ccc(F)cc4)C3)ccc2c1 [PF-04418948] the Kb [1] was 48.3 µM and the Kb [2] was 1.7 µM.
